Source: paper PMC3694426 (Clinical cancer research : an official journal of the …, 2013)
“Also recorded” adds a separate entry of the source. Marks after values point to notes of the source that are not given here.

Columns and labels:
[1] = phase I dose escalation: DLTs, MTD and treatment-emergent adverse events; assay type: in vivo, human
[2] = plasma pharmacokinetics in patients; assay type: in vivo, human; conditions: for CL/F: day 22 of cycle 1, plasma, arithmetic mean (CV%); for half-life: in vivo
[3] = system: basal cell carcinoma (BCC); assay: antitumor activity in patients with BCC; assay type: in vivo, human
Method in brief: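 Oral test compound, once daily in 28-day cycles, given as an outpatient, preceded by a single dose 7 days before cycle 1. BCC patients were dosed at 130 or 160 mg. Evaluable meant more than one dose plus a post-baseline clinical or RECIST 1.0 assessment. Treatment continued until progression, unacceptable adverse events or withdrawal.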

Gli-1 mRNA = assay: pharmacodynamics: Gli-1 expression in skin and tumor biopsies; assay type: in vivo, human
Method in brief: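 Normal skin was biopsied before treatment and 3 weeks into cycle 1 of once-daily oral dosing. RNA was extracted and Gli-1 mRNA measured by RT-PCR. In the biopsy cohort, accessible tumours were sampled at the same time points (baseline cycle 1 day −7; cycle 1 day 22). Gli-1 IHC scored stromal versus epithelial nuclear staining.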

[4] = system: pancreatic tumor model with elevated Shh (sonic hedgehog) expression; conditions: stated in introduction; cited from earlier work
Smo receptor = conditions: read-out: IC50, binding to the Smo receptor; stated in introduction; cited from earlier work
[5] = 28 evaluable vismodegib-naïve BCC patients

Structure (SMILES): CC1=C2C[C@H]3[C@@H](CC[C@@H]4C[C@H](NS(C)(=O)=O)CC[C@@]43C)[C@@H]2CC[C@@]2(C1)O[C@@H]1C[C@H](C)CN[C@H]1[C@H]2C [IPI-926]
- Fatigue, treatment-emergent adverse event ([1]; <130 mg (n = 5), Grade 1–2): 2 (40) n (%)
- Hemoglobin (lab), treatment-emergent adverse event ([1]; <130 mg (n = 5), Grade 1–2): 3 (60) n (%)
- Muscle spasms, treatment-emergent adverse event ([1]; <130 mg (n = 5), Grade 1–2): 2 (40) n (%)
- Nausea, treatment-emergent adverse event ([1]; <130 mg (n = 5), Grade 1–2): 1 (20) n (%)
- Thrombocytopenia (lab), treatment-emergent adverse event ([1]; <130 mg (n = 5), Grade 1–2): 0 (0) n (%)
- Vomiting, treatment-emergent adverse event ([1]; <130 mg (n = 5), Grade 1–2): 0 (0) n (%)
- ALT elevation (lab), treatment-emergent adverse event ([1]; <130 mg (n = 5), Grade ≥3): 0 (0) n (%)
- AST elevation (lab), treatment-emergent adverse event ([1]; <130 mg (n = 5), Grade ≥3): 0 (0) n (%)
- Alopecia, treatment-emergent adverse event ([1]; <130 mg (n = 5), Grade ≥3): 0 (0) n (%)
- Decreased appetite, treatment-emergent adverse event ([1]; <130 mg (n = 5), Grade ≥3): 0 (0) n (%)
- Diarrhea, treatment-emergent adverse event ([1]; <130 mg (n = 5), Grade ≥3): 0 (0) n (%)
- Dysgeusia, treatment-emergent adverse event ([1]; <130 mg (n = 5), Grade ≥3): 0 (0) n (%)
- Fatigue, treatment-emergent adverse event ([1]; <130 mg (n = 5), Grade ≥3): 0 (0) n (%)
- Hemoglobin (lab), treatment-emergent adverse event ([1]; <130 mg (n = 5), Grade ≥3): 0 (0) n (%)
- Muscle spasms, treatment-emergent adverse event ([1]; <130 mg (n = 5), Grade ≥3): 0 (0) n (%)
- Nausea, treatment-emergent adverse event ([1]; <130 mg (n = 5), Grade ≥3): 0 (0) n (%)
- Thrombocytopenia (lab), treatment-emergent adverse event ([1]; <130 mg (n = 5), Grade ≥3): 0 (0) n (%)
- Vomiting, treatment-emergent adverse event ([1]; <130 mg (n = 5), Grade ≥3): 0 (0) n (%)
- ALT elevation (lab), treatment-emergent adverse event ([1]; >160 mg (n = 15), Grade 1–2): 11 (73) n (%)
- AST elevation (lab), treatment-emergent adverse event ([1]; >160 mg (n = 15), Grade 1–2): 12 (80) n (%)
- Alopecia, treatment-emergent adverse event ([1]; >160 mg (n = 15), Grade 1–2): 2 (13) n (%)
- Decreased appetite, treatment-emergent adverse event ([1]; >160 mg (n = 15), Grade 1–2): 4 (27) n (%)
- Diarrhea, treatment-emergent adverse event ([1]; >160 mg (n = 15), Grade 1–2): 2 (13) n (%)
- Dysgeusia, treatment-emergent adverse event ([1]; >160 mg (n = 15), Grade 1–2): 1 (7) n (%)
- Fatigue, treatment-emergent adverse event ([1]; >160 mg (n = 15), Grade 1–2): 6 (40) n (%)
- Hemoglobin (lab), treatment-emergent adverse event ([1]; >160 mg (n = 15), Grade 1–2): 12 (80) n (%)
- Muscle spasms, treatment-emergent adverse event ([1]; >160 mg (n = 15), Grade 1–2): 4 (27) n (%)
- Nausea, treatment-emergent adverse event ([1]; >160 mg (n = 15), Grade 1–2): 7 (47) n (%)
- Thrombocytopenia (lab), treatment-emergent adverse event ([1]; >160 mg (n = 15), Grade 1–2): 1 (7) n (%)
- Vomiting, treatment-emergent adverse event ([1]; >160 mg (n = 15), Grade 1–2): 5 (33) n (%)
- ALT elevation (lab), treatment-emergent adverse event ([1]; >160 mg (n = 15), Grade ≥3): 4 (27) n (%)
- AST elevation (lab), treatment-emergent adverse event ([1]; >160 mg (n = 15), Grade ≥3): 3 (20) n (%)
- Alopecia, treatment-emergent adverse event ([1]; >160 mg (n = 15), Grade ≥3): 0 (0) n (%)
- Decreased appetite, treatment-emergent adverse event ([1]; >160 mg (n = 15), Grade ≥3): 1 (7) n (%)
- Diarrhea, treatment-emergent adverse event ([1]; >160 mg (n = 15), Grade ≥3): 0 (0) n (%)
- Dysgeusia, treatment-emergent adverse event ([1]; >160 mg (n = 15), Grade ≥3): 0 (0) n (%)
- Fatigue, treatment-emergent adverse event ([1]; >160 mg (n = 15), Grade ≥3): 2 (13) n (%)
- Hemoglobin (lab), treatment-emergent adverse event ([1]; >160 mg (n = 15), Grade ≥3): 1 (7) n (%)
- Muscle spasms, treatment-emergent adverse event ([1]; >160 mg (n = 15), Grade ≥3): 0 (0) n (%)
- Nausea, treatment-emergent adverse event ([1]; >160 mg (n = 15), Grade ≥3): 0 (0) n (%)
- Thrombocytopenia (lab), treatment-emergent adverse event ([1]; >160 mg (n = 15), Grade ≥3): 0 (0) n (%)
- Vomiting, treatment-emergent adverse event ([1]; >160 mg (n = 15), Grade ≥3): 0 (0) n (%)
- recommended phase II / single-agent dose ([1]; QD, 28-day cycles): 160 mg
- dose levels well tolerated ([1]; administered QD): up to 160 mg
- hematologic toxicity ([1]; all dose levels): not associated with hematologic toxicity; also recorded: No significant hematologic toxicities
- patients reporting alopecia ([1]; at the MTD): 22%
- patients reporting muscle spasms ([1]; at the MTD): 33%
- CL/F ([2]; 20 mg QD oral (n = 1)): 111 (NC) L/h
- CL/F ([2]; 30 mg QD oral (n = 1)): 59.0 (NC) L/h
- CL/F ([2]; 40 mg QD oral (n = 1)): 50.0 (NC) L/h
- CL/F ([2]; 60 mg QD oral (n = 1)): 28.6 (NC) L/h
- CL/F ([2]; 130 mg QD oral, n = 4): 23.0 (36.0) ^b L/h
- CL/F ([2]; 160 mg QD oral (n = 4)): 21.2 (38.5) L/h
- CL/F ([2]; 180 mg QD oral (n = 1)): 14.0 (NC) L/h
- CL/F ([2]; 200 mg QD oral (n = 1)): 13.3 (NC) L/h
- CL/F ([2]; 210 mg QD oral (n = 5)): 20.6 (35.5) L/h
- mean oral clearance (CL/F) ([2]; 130-mg dose level, expanded phases): 27.4 L/h
- mean oral clearance (CL/F) ([2]; 160-mg dose level, expanded phases): 20.1 L/h
- half-life ([2]; human, po): 20 to 40 h
- half-life ([2]; human, po, 130 mg): 19.3 h
- half-life ([2]; human, po, 160 mg): 17.3 h
- half-life ([2]; human, po, 180 mg): 16.1 h
- half-life ([2]; human, po, 200 mg): 12.7 h
- Tmax ([2]; human, plasma, po, Tmax (slow absorption), overall summary, patients): 2 to 8 h
- dose dependence of mean AUC0–24 and Cmax ([2]; single and multiple doses of 130 to 160 mg, expanded phases): dose-proportional manner
- complete response (CR) [3, 5]: 2 patients
- partial response (PR) [3, 5]: 6 patients
- patients with objective response [3, 5]: Eight
- patients showing a response ([3]; HhP inhibitor-naïve evaluable BCC patients, doses ≥130 mg): 8 of 28
- difference in efficacy between the 130- and 160-mg dose levels ([3]; full BCC cohort (N = 39)): no apparent difference in efficacy
- objective responses ([3]; nine BCC patients previously treated with vismodegib): no objective responses
- patients with a decrease in Gli-1 transcript level in normal skin biopsies (Gli-1 mRNA; 48 of 65 patients, after 21 days of treatment): 74%
- Gli-1 transcript reduction in stroma (LCM quantitative RT-PCR) (Gli-1 mRNA; rectal adenocarcinoma patient biopsy, cycle 1, day 22 vs baseline): about 7 fold
- Gli-1 stromal staining (IHC) (Gli-1 mRNA; rectal adenocarcinoma posttreatment biopsy, cycle 1, day 22): reduced Gli-1 stromal staining
- Shh signaling in surrounding stromal tissue (Gli1 mRNA) [4]: inhibited Shh signaling
- tumor growth [4]: slows tumor growth
- IC50 (Smo receptor): 1.4 nM
